Activity calls are given as the source filed them. The rule behind the calls is not given here. Positions of bridges follow the written chain, without caps; N, C: chain ends. Residues, ends and D or L forms follow the SMILES beside them.
Columns and labels:
[1] = Drug level in blood of mouse LLC allografted in mouse at 100 mg/kg, ip; type: ADME, organism-based; conditions: in vivo, read-out: Drug uptake
[2] = system: Lewis lung carcinoma cell line; assay: Antitumor activity against mouse LLC allografted in C57Bl6/N mouse assessed as inhibition olf tumor growth at 200 mg/kg/day, ip; type: functional; conditions: read-out: TGI
[3] = system: Lewis lung carcinoma cell line; assay: Antimetastatic activity against mouse LLC allografted in mouse assessed as reduction in tumor nodule numbers at 100 mg/kg, ip; type: functional; set-up: scale not given: the % may be the effect or the level left
CT26 [4] = assay: Cytotoxicity against mouse CT26 cells at 100 uM; type: cell-based; conditions: ct26, 100 µM
[5] = molecular target: Urokinase-type plasminogen activator (Mus musculus) (UniProt P06869); assay: Inhibition of the intrinsic peri-cellular uPA in mouse CT26 cells assessed as reduction in cell migration at 100 uM measured every hour by wound healing assay relative to control; type: cell-based
MCF7 = assay: Anti-invasive activity in human MCF7 cells at 100 uM measured every hour by transwell assay; type: functional, cell-based
[6] = molecular target: Urokinase-type plasminogen activator (Mus musculus) (UniProt P06869); assay: Inhibition of the intrinsic peri-cellular uPA in mouse CT26 cells assessed as reduction in cell invasion at 100 uM […] by transwell assay; type: cell-based
Procedure, shortened: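 CT-26 cells, 2×10^5 per Matrigel-coated Transwell top chamber in serum-free DMEM with peptide; 10% serum medium below. After 24 h, invaded underside cells stained with 0.1% crystal violet, eluted in 33% acetic acid, read at A570 and normalized to untreated (100%). Triplicates. The legend gives a 0.1–100 μM dose range, with IC50 derived from the dose-response.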

Plasminogen [7] = molecular target: Plasminogen (Mus musculus, UniProt P20918); assay: Inhibition of mouse plasmin preincubated for 15 mins followed by chromogenic substrate addition
CT26 [8] = assay: Antimetastatic activity against mouse CT26 cells allografted in Balb/c mouse at 12.3 mg/kg, ip administered daily for 15 days by hematoxylin and eosin staining -based assay; type: functional, organism-based
Procedure, shortened: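 Lung metastasis model: male Balb/c mice given 10^6 GFP-CT-26 cells i.v., daily i.p. dosing Day 1–15, sacrificed Day 16. Formalin-fixed, paraffin-embedded lung sections stained with H&E for histology alongside normal lungs.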

[9] = molecular target: T1, Urokinase-type plasminogen activator (Mus musculus, UniProt P06869); assay: Inhibition of mouse uPA preincubated for 15 mins followed by chromogenic substrate addition
CT26 [10] = assay: Anti-tumor activity against […] mouse CT26 cells allografted in Balb/c mouse assessed as tumor growth inhibition at 12.3 mg/kg, ip administered daily for 15 days and measured on day 16 by […]; type: functional; conditions: read-out: TGI
Procedure, shortened: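 CT-26 cells implanted subcutaneously in right flank of Balb/c mice; once tumors reached about 150~200 mm3, daily intraperitoneal dosing with peptide or saline for 15 days. Mice sacrificed on Day 16; tumors resected and weighed; tumor growth reduction relative to saline group.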

[11] = molecular target: Urokinase-type plasminogen activator (Homo sapiens, UniProt P00749); assay: Inhibition of human uPA preincubated for 15 mins followed by chromogenic substrate addition
Plasma kallikrein [12] = molecular target: Plasma kallikrein (Mus musculus, UniProt P26262); assay: Inhibition of mouse plasma kallikrein preincubated for 15 mins followed by chromogenic substrate addition
[13] = molecular target: Tissue-type plasminogen activator (Homo sapiens, UniProt P00750); assay: Inhibition of human tissue-type plasminogen activator preincubated for 15 mins followed by chromogenic substrate addition
[14] = molecular target: T1, Urokinase-type plasminogen activator; assay: Inhibition of mouse uPA serine protease domain preincubated for 15 mins followed by chromogenic substrate addition
CT26 [15] = assay: Antimetastatic activity against mouse CT26 cells allografted in Balb/c mouse assessed as reduction genomic DNA of metastatic cells at 12.3 mg/kg, ip administered daily for 15 days by qPCR analysis; type: functional, organism-based
Procedure, shortened: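 Male Balb/c mice (~20 g, 6/group) given 10^6 GFP-CT-26 cells i.v. in 200 µl mixed with peptide or saline, then daily i.p. peptide Day 1–15; sacrificed Day 16. Lung total DNA isolated after homogenization; 200 ng per SYBR Green qPCR, quantified against standard curve of CT-26 DNA spiked into normal lung DNA (0.135%-100%).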

[16] = molecular target: Urokinase-type plasminogen activator (Mus musculus) (UniProt P06869); assay: Inhibition of the intrinsic peri-cellular uPA in mouse CT26 cells assessed as reduction in cell invasion measured every hour by transwell assay; type: cell-based
[17] = molecular target: T1, Urokinase-type plasminogen activator; assay: Binding affinity to mouse uPA by SPR assay
Coagulation factor XI = Coagulation factor XI (Homo sapiens, UniProt P03951); assay: Inhibition of human factor 11a preincubated for 15 mins followed by chromogenic substrate addition
Plasma kallikrein [18] = molecular target: Plasma kallikrein (Homo sapiens, UniProt P03952); assay: Inhibition of human plasma kallikrein preincubated for 15 mins followed by chromogenic substrate addition
[19] = molecular target: Urokinase-type plasminogen activator (Mus musculus) (UniProt P06869); assay: Inhibition of the intrinsic peri-cellular uPA in mouse CT26 cells assessed as reduction in cell migration at 30 to 100 uM measured every hour by wound healing assay relative to control; type: cell-based
[20] = Toxicity in Balb/c mouse allografted with mouse CT26 cells assessed as effect on body weight at 12.3 mg/kg, ip administered daily for 15 days; type: organism-based; conditions: in vivo, 360 h
Procedure, shortened: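 CT-26 tumour-bearing Balb/c mice dosed i.p. daily with peptide or saline; body weights recorded daily over the 15 days.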

Plasminogen [21] = molecular target: Plasminogen (Homo sapiens, UniProt P00747); assay: Inhibition of human plasmin preincubated for 15 mins followed by chromogenic substrate addition
Prothrombin [22] = molecular target: Prothrombin (Homo sapiens, UniProt P00734); assay: Inhibition of human thrombin preincubated for 15 mins followed by chromogenic substrate addition
[23] = molecular target: Tissue-type plasminogen activator (Mus musculus, UniProt P11214); assay: Inhibition of mouse tissue-type plasminogen activator preincubated for 15 mins followed by chromogenic substrate addition
[24] = molecular target: T1, Urokinase-type plasminogen activator; assay: Binding affinity to mouse uPA expressed in HEK2936E cells by ITC assay
CT26 [25] = assay: Antimetastatic activity against GFP-fused mouse CT26 cells allografted in Balb/c mouse assessed as reduction in relative fluorescence at 12.3 mg/kg, ip administered daily for 15 days by fluorescence-based assay; type: functional, organism-based
Procedure, shortened: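 Lung metastasis model: male Balb/c mice (~20 g, 6/group) given 10^6 GFP-CT-26 cells i.v. with peptide or saline, daily i.p. dosing Day 1–15, sacrificed Day 16. Resected lungs imaged for GFP with 488 nm excitation, emission 520; signal collected over 20×20 mm2 per lung; non-implanted normal group used for background subtraction.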

[26] = Inhibition of mouse trypsin preincubated for 15 mins followed by chromogenic substrate addition
CT26 [27] = assay: Antimetastatic activity against GFP-fused mouse CT26 cells allografted in Balb/c mouse assessed as reduction in tumor nodule numbers at 12.3 mg/kg, ip administered daily for 15 days by fluorescence-based assay; type: functional, organism-based
Procedure, shortened: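 Lung metastasis model: male Balb/c mice (~20 g, 6/group) given 10^6 GFP-CT-26 cells i.v. with peptide or saline, daily i.p. dosing Day 1–15, sacrificed Day 16. Surface tumor nodules on pleural surfaces counted per lung after soaking in formaldehyde.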

[28] = molecular target: T2, Suppressor of tumorigenicity 14 protein (Homo sapiens, UniProt Q9Y5Y6); assay: Inhibition of human matriptase preincubated for 15 mins followed by chromogenic substrate addition
T2 sequence (Q9Y5Y6 whole entry): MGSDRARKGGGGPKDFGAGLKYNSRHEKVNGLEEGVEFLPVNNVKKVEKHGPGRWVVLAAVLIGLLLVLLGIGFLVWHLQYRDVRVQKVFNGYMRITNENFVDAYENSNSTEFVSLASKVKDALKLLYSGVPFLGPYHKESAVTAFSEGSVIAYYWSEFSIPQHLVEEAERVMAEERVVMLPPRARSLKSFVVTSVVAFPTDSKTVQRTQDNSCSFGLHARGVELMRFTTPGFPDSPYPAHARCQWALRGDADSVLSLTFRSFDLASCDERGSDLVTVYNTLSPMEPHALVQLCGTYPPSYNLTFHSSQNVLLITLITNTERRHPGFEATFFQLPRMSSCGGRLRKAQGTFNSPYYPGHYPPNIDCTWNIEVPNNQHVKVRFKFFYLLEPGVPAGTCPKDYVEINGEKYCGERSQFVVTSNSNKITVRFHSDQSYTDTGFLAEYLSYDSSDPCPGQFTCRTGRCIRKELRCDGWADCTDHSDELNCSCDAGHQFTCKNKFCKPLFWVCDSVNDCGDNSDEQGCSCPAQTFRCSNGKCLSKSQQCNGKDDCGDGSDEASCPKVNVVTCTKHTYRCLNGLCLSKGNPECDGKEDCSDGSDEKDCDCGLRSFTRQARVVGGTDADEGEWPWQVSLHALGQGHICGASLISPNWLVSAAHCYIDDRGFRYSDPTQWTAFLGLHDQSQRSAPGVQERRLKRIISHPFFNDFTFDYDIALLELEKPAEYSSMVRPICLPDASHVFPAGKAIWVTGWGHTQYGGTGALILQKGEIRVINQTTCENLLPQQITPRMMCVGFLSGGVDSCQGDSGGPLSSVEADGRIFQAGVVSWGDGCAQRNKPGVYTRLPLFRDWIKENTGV

[29] = molecular target: T1, Urokinase-type plasminogen activator; assay: Inhibition of mouse uPA
[30] = molecular target: Vitamin K-dependent protein C (Homo sapiens, UniProt P04070); assay: Inhibition of human activated protein C preincubated for 15 mins followed by chromogenic substrate addition
CT26 [31] = assay: Antimetastatic activity against GFP-fused mouse CT26 cells allografted in Balb/c mouse assessed as reduction in hyperplastic weights at 12.3 mg/kg, ip administered daily for 15 days by fluorescence-based assay; type: functional, organism-based
Procedure, shortened: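 Lung metastasis model: male Balb/c mice (~20 g, 6/group) given 10^6 GFP-CT-26 cells i.v. with peptide or saline, then daily i.p. dosing Day 1–15. Lungs resected and weighed immediately at sacrifice on Day 16; hyperplastic weight = lung weight minus weight of lungs from non-implanted normal mice.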

Prothrombin [32] = molecular target: Prothrombin (Mus musculus, UniProt P19221); assay: Inhibition of mouse thrombin preincubated for 15 mins followed by chromogenic substrate addition

Sequence of Urokinase-type plasminogen activator (Mus musculus) (P06869 21-178 limits assumed): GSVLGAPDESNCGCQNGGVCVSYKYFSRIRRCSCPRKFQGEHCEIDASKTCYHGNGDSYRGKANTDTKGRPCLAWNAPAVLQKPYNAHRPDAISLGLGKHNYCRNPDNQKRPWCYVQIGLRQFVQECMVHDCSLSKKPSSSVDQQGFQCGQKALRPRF
Sequence of Urokinase-type plasminogen activator (Mus musculus) (P06869 180-433 limits assumed): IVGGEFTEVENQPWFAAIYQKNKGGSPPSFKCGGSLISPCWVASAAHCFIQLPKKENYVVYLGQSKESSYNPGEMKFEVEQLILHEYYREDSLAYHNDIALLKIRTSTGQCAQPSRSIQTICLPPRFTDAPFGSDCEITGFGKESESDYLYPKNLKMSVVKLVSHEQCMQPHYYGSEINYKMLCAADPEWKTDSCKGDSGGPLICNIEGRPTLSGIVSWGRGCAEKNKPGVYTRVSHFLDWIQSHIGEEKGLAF
T1 sequence (P06869 21-178 limits assumed): as the sequence (P06869 21-178 limits assumed) above
T1 sequence (P06869 180-433 limits assumed): as the sequence (P06869 180-433 limits assumed) above
Sequence of Tissue-type plasminogen activator (Homo sapiens, UniProt P00750) (P00750 whole entry, the tested form may be a part): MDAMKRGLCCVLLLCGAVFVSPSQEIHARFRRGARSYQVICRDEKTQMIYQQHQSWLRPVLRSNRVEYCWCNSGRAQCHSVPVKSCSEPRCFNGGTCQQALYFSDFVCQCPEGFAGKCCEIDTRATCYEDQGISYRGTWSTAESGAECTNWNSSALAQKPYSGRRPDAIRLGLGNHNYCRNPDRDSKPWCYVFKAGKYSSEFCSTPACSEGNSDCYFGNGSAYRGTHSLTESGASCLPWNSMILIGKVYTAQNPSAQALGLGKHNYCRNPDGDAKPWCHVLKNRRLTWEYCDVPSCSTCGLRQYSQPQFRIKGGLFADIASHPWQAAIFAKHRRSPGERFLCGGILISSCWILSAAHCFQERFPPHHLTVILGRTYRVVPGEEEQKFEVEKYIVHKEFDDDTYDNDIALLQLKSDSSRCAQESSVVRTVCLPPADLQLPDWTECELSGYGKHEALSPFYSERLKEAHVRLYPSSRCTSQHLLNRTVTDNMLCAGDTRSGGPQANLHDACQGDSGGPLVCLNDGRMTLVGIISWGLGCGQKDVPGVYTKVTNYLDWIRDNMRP
Sequence of Plasminogen (Homo sapiens, UniProt P00747) (P00747 97-580 limits assumed): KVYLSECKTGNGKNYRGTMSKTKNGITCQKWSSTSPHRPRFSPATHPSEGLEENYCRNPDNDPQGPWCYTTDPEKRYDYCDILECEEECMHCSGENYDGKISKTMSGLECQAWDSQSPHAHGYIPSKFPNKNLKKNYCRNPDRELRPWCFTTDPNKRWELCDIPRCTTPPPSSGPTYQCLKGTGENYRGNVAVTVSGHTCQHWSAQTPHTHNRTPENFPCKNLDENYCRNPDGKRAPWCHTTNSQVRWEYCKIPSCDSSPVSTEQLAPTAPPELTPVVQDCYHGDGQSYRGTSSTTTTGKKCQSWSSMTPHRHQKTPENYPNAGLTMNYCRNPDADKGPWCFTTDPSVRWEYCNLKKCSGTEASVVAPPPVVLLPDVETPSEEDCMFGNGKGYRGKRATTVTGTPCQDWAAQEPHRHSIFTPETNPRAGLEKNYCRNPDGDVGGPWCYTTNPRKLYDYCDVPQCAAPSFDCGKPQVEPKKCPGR
Sequence of Plasminogen (Homo sapiens, UniProt P00747) (P00747 581-810 limits assumed): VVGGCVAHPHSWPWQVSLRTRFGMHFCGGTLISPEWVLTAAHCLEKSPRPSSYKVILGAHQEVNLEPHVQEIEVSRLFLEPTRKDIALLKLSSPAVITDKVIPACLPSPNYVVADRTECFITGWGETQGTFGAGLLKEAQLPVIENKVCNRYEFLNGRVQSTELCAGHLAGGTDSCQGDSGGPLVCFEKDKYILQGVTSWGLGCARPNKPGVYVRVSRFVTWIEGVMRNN
Sequence of Coagulation factor XI (P03951 19-387 limits assumed): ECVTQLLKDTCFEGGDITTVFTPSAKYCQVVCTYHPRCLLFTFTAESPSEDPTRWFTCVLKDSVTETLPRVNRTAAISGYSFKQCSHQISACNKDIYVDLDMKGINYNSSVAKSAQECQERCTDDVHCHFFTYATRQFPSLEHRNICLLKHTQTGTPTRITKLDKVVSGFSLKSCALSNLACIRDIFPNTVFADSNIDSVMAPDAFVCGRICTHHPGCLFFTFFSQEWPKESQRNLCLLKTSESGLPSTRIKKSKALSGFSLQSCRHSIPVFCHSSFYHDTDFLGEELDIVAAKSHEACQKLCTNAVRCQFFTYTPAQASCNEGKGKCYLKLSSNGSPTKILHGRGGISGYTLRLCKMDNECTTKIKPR
Sequence of Coagulation factor XI (P03951 388-625 limits assumed): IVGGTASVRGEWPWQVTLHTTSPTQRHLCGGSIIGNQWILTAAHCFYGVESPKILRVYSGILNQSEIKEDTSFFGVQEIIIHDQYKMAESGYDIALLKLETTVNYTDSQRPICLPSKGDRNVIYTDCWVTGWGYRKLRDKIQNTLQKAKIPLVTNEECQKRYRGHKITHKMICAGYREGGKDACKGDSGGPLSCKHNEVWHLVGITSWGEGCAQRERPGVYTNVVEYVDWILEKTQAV
Sequence of Tissue-type plasminogen activator (Mus musculus, UniProt P11214) (P11214 whole entry): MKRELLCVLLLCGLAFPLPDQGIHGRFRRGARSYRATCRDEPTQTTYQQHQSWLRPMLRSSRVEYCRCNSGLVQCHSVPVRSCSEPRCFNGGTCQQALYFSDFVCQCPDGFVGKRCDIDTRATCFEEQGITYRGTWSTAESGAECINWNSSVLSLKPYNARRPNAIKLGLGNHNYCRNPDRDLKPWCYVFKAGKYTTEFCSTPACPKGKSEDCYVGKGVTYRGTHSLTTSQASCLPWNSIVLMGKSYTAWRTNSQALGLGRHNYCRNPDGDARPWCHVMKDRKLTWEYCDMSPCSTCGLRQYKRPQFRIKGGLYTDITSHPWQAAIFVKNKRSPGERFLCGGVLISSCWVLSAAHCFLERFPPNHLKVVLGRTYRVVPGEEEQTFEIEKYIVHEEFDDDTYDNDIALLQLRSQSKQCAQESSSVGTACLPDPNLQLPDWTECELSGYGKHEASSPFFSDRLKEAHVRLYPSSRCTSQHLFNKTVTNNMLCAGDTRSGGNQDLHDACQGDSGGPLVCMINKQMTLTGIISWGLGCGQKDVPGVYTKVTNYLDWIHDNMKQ
Sequence of Plasma kallikrein (Homo sapiens, UniProt P03952) (P03952 20-390 limits assumed): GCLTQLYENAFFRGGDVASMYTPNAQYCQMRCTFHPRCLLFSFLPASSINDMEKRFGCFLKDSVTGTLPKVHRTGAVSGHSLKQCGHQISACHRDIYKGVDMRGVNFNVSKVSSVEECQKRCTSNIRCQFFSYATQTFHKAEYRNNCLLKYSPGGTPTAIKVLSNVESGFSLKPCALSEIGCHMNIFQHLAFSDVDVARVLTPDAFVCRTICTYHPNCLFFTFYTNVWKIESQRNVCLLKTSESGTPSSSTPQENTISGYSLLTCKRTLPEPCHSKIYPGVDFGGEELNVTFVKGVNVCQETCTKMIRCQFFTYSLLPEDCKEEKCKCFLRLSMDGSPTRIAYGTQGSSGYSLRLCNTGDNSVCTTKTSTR
Sequence of Plasma kallikrein (Homo sapiens, UniProt P03952) (P03952 391-638 limits assumed): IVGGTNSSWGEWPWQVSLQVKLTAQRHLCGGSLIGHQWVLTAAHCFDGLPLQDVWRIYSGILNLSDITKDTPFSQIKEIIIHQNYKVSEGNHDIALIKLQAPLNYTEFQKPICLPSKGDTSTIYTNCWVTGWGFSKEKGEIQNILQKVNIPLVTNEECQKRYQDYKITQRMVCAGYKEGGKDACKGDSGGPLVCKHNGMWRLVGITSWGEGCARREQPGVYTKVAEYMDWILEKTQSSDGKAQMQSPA
Sequence of Plasma kallikrein (Mus musculus, UniProt P26262) (P26262 20-390 limits assumed): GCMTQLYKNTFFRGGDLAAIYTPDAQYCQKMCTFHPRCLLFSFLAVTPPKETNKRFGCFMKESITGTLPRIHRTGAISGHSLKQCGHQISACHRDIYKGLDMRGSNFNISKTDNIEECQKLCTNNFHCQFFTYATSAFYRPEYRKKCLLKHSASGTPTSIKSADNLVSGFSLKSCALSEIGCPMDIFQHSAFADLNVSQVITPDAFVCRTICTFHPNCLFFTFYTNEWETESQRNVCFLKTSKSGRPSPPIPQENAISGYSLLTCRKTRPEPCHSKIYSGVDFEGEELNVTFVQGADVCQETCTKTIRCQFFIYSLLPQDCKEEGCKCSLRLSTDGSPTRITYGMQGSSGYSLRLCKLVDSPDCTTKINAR
Sequence of Plasma kallikrein (Mus musculus, UniProt P26262) (P26262 391-638 limits assumed): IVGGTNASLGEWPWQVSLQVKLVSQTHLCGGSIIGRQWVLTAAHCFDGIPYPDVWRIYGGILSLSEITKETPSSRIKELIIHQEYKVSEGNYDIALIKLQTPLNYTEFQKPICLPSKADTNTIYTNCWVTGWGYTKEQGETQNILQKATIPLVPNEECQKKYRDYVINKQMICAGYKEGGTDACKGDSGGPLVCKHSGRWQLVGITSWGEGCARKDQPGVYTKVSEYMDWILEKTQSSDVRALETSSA

N=C(N)c1ccc(CNC(=O)[C@H](CO)NC(=O)[C@@H](CO)NS(=O)(=O)Cc2ccccc2)cc1
concentration [1]: 1010 µM
inhibition in vivo at 200 mg/kg/day [2]: 43%
Activity [3]: 41.5%

CC[C@H](C)[C@@H]1NC(=O)[C@H](Cc2ccc(O)cc2)NC(=O)[C@H](C)NC(=O)[C@H](CO)NC(=O)[C@H](Cc2ccc(O)cc2)NC(=O)[C@H](C)NC(=O)[C@@H]2CCCN2C(=O)[C@@H](N)CSSC[C@@H](C(=O)O)NC(=O)CNC1=O (H-CPAYSAYIGC-OH; disulfide 1-10)
Activity (CT26 [4]): Non-Toxic
inhibition [5]: inactive
Activity (MCF7): inactive
inhibition [6]: inactive

CC(=O)N[C@H]1CSSC[C@@H](C(N)=O)NC(=O)[C@H](CC(=O)O)NC(=O)[C@H](CC(C)C)NC(=O)[C@H](Cc2ccc(O)cc2)NC(=O)[C@H](CCCNC(=N)N)NC(=O)[C@H](CO)NC(=O)[C@H](Cc2ccc(O)cc2)NC(=O)[C@H](C)NC(=O)[C@@H]2CCCN2C1=O (Ac-CPAYSRYLDC-NH2; disulfide 1-10)
Ki (Plasminogen [7]): > 25 µM
Activity (CT26 [8]): Active
Ki [9]: 0.55 µM
inhibition in vivo at 12.3 mg/kg (CT26 [10]): 36.4%
Ki [11]: 15 µM
Ki (Plasma kallikrein [12]): > 25 µM
Ki [13]: > 25 µM
Ki [14]: 1.77 µM
Activity (CT26 [4]): Non-Toxic
Activity (CT26 [15]): inactive
inhibition [16]: Dose-dependent effect
Kd [17]: 0.398 µM
Ki (Coagulation factor XI): > 25 µM
Ki (Plasma kallikrein [18]): > 25 µM
inhibition [19]: 30%
Activity [20]: Non-Toxic
Ki (Plasminogen [21]): > 25 µM
Ki (Prothrombin [22]): > 25 µM
Ki [23]: > 25 µM
Kd [24]: 0.354 µM
Activity (CT26 [25]): inactive
Ki [26]: 8.3 µM
Activity (CT26 [27]): inactive
Ki [28]: > 25 µM
Ki [29]: 0.55 µM
Ki [30]: > 25 µM
Activity (CT26 [31]): inactive
Ki (Prothrombin [32]): > 25 µM

From ChEMBL document CHEMBL4422663, “Suppression of Tumor Growth and Metastases by Targeted Intervention in Urokinase Activity with Cyclic Peptides” (J Med Chem, 2019)
